ChEMBL document CHEMBL1136881, “2-(substituted phenyl)amino analogs of 1-methoxyspirobrassinol methyl ether: synthesis and anticancer activity” (Bioorg Med Chem, 2009)
Calls of active or inactive are those of the source. The calls are words filed in the database; no cut-off is given here.

Key:
HeLa = assay: Cytotoxicity against human HeLa cells after 72 hrs by MTT assay; format: functional, cell-based
MDA-MB-231 = assay: Cytotoxicity against human MDA-MB-231 cells after 72 hrs by MTT assay; format: functional, cell-based; conditions: MDA-MB-231, 72 h
Procedure, shortened: (§1)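 MTT microculture assay. Cells were seeded per well at 3 × 10³ (A-549, MCF-7, MDA-MB-231; DMEM), 5 × 10³ (HeLa; RPMI 1640) or 1 × 10⁴ (Jurkat, CEM; RPMI 1640), all with 10% FCS. Final concentrations were 10⁻⁴–10⁻⁶ mol·L⁻¹ (4 levels), for 72 h. MTT was then added for 4 h and SDS for 12 h, and A540 read. IC50 was taken against blank-corrected untreated control.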

Jurkat = assay: Cytotoxicity against human Jurkat cells after 72 hrs by MTT assay; format: functional, cell-based; procedure, shortened: as §1
MCF7 = assay: Cytotoxicity against human MCF7 cells after 72 hrs by MTT assay; format: functional, cell-based; conditions: MCF7, 72 h; procedure, shortened: as §1
A549 = assay: Cytotoxicity against human A549 cells after 72 hrs by MTT assay; format: functional, cell-based; conditions: A549, 72 h
CCRF-CEM = assay: Cytotoxicity against human CCRF-CEM cells after 72 hrs by MTT assay; format: functional, cell-based; procedure, shortened: as §1
Bacillus subtilis = assay: Antibacterial activity against Bacillus subtilis CCM 4062 at 20 ug/2.5 ul/6 mm disk after 24 hrs by disk diffusion assay; format: functional, organism-based
Procedure, shortened: (§2)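 Inoculum was prepared from an overnight blood-agar culture and adjusted in saline to 1.5 × 10⁸ CFU/ml (0.5 McFarland). It was swabbed evenly onto Mueller–Hinton or Sabouraud agar, and paper disks were applied. Plates were incubated 24 h at 37 °C. The read-out was inhibition-zone diameter around the disk, run alongside clinical antimicrobial reference agents.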

Streptococcus pyogenes = assay: Antibacterial activity against Streptococcus pyogenes CCM 4425 at 20 ug/2.5 ul/6 mm disk after 24 hrs by disk diffusion assay; format: functional; procedure, shortened: as §2

`CON1c2ccccc2[C@@]2(CN=C(SC)S2)[C@@H]1Nc1ccccc1` (relative stereo) was tested, and the IC50 (HeLa) was 25.8 µM, the IC50 (MDA-MB-231) was 62 µM and the IC50 (Jurkat) was 17.8 µM. It also gave an IC50 (MCF7) of 100 µM, an IC50 (A549) of 100 µM and an IC50 (CCRF-CEM) of 31.8 µM.
`CON1c2ccccc2[C@@]2(CN=C(SC)S2)[C@H]1Nc1ccc(C(F)(F)F)cc1` (relative stereo) gave an IC50 (HeLa) of 34.9 µM, an IC50 (MDA-MB-231) of 31.1 µM and an IC50 (Jurkat) of 28.4 µM. For the same compound, the IC50 (MCF7) was 66.8 µM, the Activity (Bacillus subtilis) was “Active” and the IC50 (A549) was 46.6 µM. The IC50 (CCRF-CEM) was 54 µM.
For `CON1c2ccccc2[C@@]2(CN=C(SC)S2)[C@H]1Nc1ccc(C)cc1` (relative stereo), the IC50 (HeLa) was 36.8 µM, the IC50 (MDA-MB-231) was 100 µM and the IC50 (Jurkat) was 33.3 µM. The IC50 (MCF7) was 100 µM, the IC50 (A549) was 100 µM and the IC50 (CCRF-CEM) was 100 µM.
Work on `COc1cc([C@@H]2c3cc4c(cc3[C@@H](O[C@@H]3O[C@@H]5CO[C@@H](C)O[C@H]5[C@H](O)[C@H]3O)[C@H]3COC(=O)[C@H]23)OCO4)cc(OC)c1O` [ETOPOSIDE] yielded an IC50 (HeLa) of 3.9 µM, an IC50 (MDA-MB-231) of 21.2 µM and an IC50 (Jurkat) of 1.2 µM. It also gave an IC50 (MCF7) of 10.9 µM, an IC50 (A549) of 14.3 µM and an IC50 (CCRF-CEM) of 1.1 µM.
In the case of `CON1c2ccccc2[C@@]2(CN=C(SC)S2)[C@@H]1Nc1ccc(Cl)c(Cl)c1` (relative stereo), the IC50 (HeLa) is reported as 15.4 µM, the IC50 (MDA-MB-231) is reported as 35.5 µM and the IC50 (Jurkat) is reported as 10 µM. For the same compound, the IC50 (MCF7) was 100 µM, the IC50 (A549) was 24.7 µM and the IC50 (CCRF-CEM) was 100 µM.
`COc1ccc(N[C@H]2N(OC)c3ccccc3[C@@]23CN=C(SC)S3)cc1` (relative stereo) gave an IC50 (HeLa) of 100 µM, an IC50 (MDA-MB-231) of 64 µM and an IC50 (Jurkat) of 69.4 µM. For the same compound, the IC50 (MCF7) was 100 µM, the IC50 (A549) was 100 µM and the IC50 (CCRF-CEM) was 15.5 µM.
`CON1c2ccccc2[C@@]2(CN=C(SC)S2)[C@H]1Nc1ccccc1Cl` (relative stereo) gave an IC50 (HeLa) of 100 µM, an IC50 (MDA-MB-231) of 100 µM and an IC50 (Jurkat) of 43 µM. It also gave an IC50 (MCF7) of 100 µM, an IC50 (A549) of 82 µM and an IC50 (CCRF-CEM) of 75.8 µM.
Work on `CO[C@H]1N(OC)c2ccccc2[C@@]12CN=C(SC)S2` (relative stereo) yielded an IC50 (HeLa) of 48.9 µM, an IC50 (MDA-MB-231) of 100 µM and an IC50 (Jurkat) of 30.2 µM. For the same compound, the IC50 (MCF7) was 100 µM, the IC50 (A549) was 100 µM and the IC50 (CCRF-CEM) was 100 µM.
In the case of `CON1c2ccccc2[C@@]2(CN=C(SC)S2)[C@@H]1Nc1ccc(C)cc1` (relative stereo), the IC50 (HeLa) is reported as 100 µM, the IC50 (MDA-MB-231) is reported as 78.7 µM and the IC50 (Jurkat) is reported as 6.6 µM. It also gave an IC50 (MCF7) of 100 µM, an IC50 (A549) of 100 µM and an IC50 (CCRF-CEM) of 64.7 µM.
`CON1c2ccccc2[C@@]2(CN=C(SC)S2)[C@H]1Nc1ccc([N+](=O)[O-])cc1` (relative stereo) gave an IC50 (HeLa) of 100 µM, an IC50 (MDA-MB-231) of 100 µM and an IC50 (Jurkat) of 100 µM. The IC50 (MCF7) was 88 µM, the IC50 (A549) was 30.2 µM and the IC50 (CCRF-CEM) was 54.5 µM.
Compound `COc1ccc(N[C@@H]2N(OC)c3ccccc3[C@@]23CN=C(SC)S3)cc1` (relative stereo) has an IC50 (HeLa) of 81.5 µM, an IC50 (MDA-MB-231) of 100 µM and an IC50 (Jurkat) of 34.8 µM. The IC50 (MCF7) was 100 µM, the IC50 (A549) was 73.9 µM and the IC50 (CCRF-CEM) was 10 µM.
For `CON1c2ccccc2[C@@]2(CN=C(SC)S2)[C@H]1Nc1ccc(Cl)c(Cl)c1` (relative stereo), the IC50 (HeLa) was 21.8 µM, the IC50 (MDA-MB-231) was 20.7 µM and the IC50 (Jurkat) was 21 µM. The IC50 (MCF7) was 22.6 µM, the Activity (Bacillus subtilis) was “Active” and the IC50 (A549) was 21.1 µM. It also gave an IC50 (CCRF-CEM) of 22.6 µM.
`CON1c2ccccc2[C@@]2(CN=C(SC)S2)[C@@H]1Nc1ccc(C)c(C)c1` (relative stereo) gave an IC50 (HeLa) of 54.9 µM, an IC50 (MDA-MB-231) of 100 µM and an IC50 (Jurkat) of 10 µM. It also gave an IC50 (MCF7) of 100 µM, an IC50 (A549) of 100 µM and an IC50 (CCRF-CEM) of 100 µM.
In the case of `CON1c2ccccc2[C@@]2(CN=C(SC)S2)[C@H]1Nc1ccc(Cl)cc1` (relative stereo), the IC50 (HeLa) is reported as 22.3 µM, the IC50 (MDA-MB-231) is reported as 20.7 µM and the IC50 (Jurkat) is reported as 100 µM. For the same compound, the IC50 (MCF7) was 28.5 µM, the IC50 (A549) was 22.3 µM and the IC50 (CCRF-CEM) was 100 µM.
With `CON1c2ccccc2[C@@]2(CN=C(SC)S2)[C@@H]1Oc1ccccc1` (relative stereo) the IC50 (HeLa) was 100 µM, the IC50 (MDA-MB-231) was 100 µM and the IC50 (Jurkat) was 100 µM. The IC50 (MCF7) was 100 µM, the IC50 (A549) was 100 µM and the IC50 (CCRF-CEM) was 100 µM.
With `CN[C@@H]1N(OC)c2ccccc2[C@@]12CN=C(SC)S2` (relative stereo) the IC50 (HeLa) was 33.6 µM, the IC50 (MDA-MB-231) was 100 µM and the IC50 (Jurkat) was 100 µM. The IC50 (MCF7) was 100 µM, the IC50 (A549) was 100 µM and the IC50 (CCRF-CEM) was 100 µM.
`CO[C@@H]1N(OC)c2ccccc2[C@@]12CN=C(SC)S2` (relative stereo) gave an IC50 (HeLa) of 53.2 µM, an IC50 (MDA-MB-231) of 100 µM and an IC50 (Jurkat) of 57.4 µM. The IC50 (MCF7) was 100 µM, the IC50 (A549) was 100 µM and the IC50 (CCRF-CEM) was 100 µM.
`CON1c2ccccc2[C@@]2(CN=C(SC)S2)[C@@H]1Nc1ccc(Br)cc1` (single isomer, unassigned) gave an IC50 (HeLa) of 55.7 µM, an IC50 (MDA-MB-231) of 100 µM and an IC50 (Jurkat) of 29.3 µM. For the same compound, the IC50 (MCF7) was 100 µM, the “diameter of the inhibition zone (DIZ)” value (Streptococcus pyogenes) was 7 mm and the IC50 (A549) was 100 µM. The IC50 (CCRF-CEM) was 54.8 µM.
In the case of `CON1c2ccccc2[C@@]2(CN=C(SC)S2)[C@@H]1Nc1ccc(C(F)(F)F)cc1` (relative stereo), the IC50 (HeLa) is reported as 81.9 µM, the IC50 (MDA-MB-231) is reported as 88 µM and the IC50 (Jurkat) is reported as 41.8 µM. For the same compound, the IC50 (MCF7) was 100 µM, the Activity (Bacillus subtilis) was “Active” and the IC50 (A549) was 1 µM. The IC50 (CCRF-CEM) was 74.3 µM.
Work on `CON1c2ccccc2[C@@]2(CN=C(SC)S2)[C@H]1Nc1ccc(Br)cc1` (relative stereo) yielded an IC50 (HeLa) of 81.5 µM, an IC50 (MDA-MB-231) of 100 µM and an IC50 (Jurkat) of 33.4 µM. It also gave an IC50 (MCF7) of 34.1 µM, an IC50 (A549) of 35.1 µM and an IC50 (CCRF-CEM) of 28.7 µM.
`CON1c2ccccc2[C@@]2(CN=C(SC)S2)[C@H]1Nc1ccccc1` (relative stereo) showed an IC50 (HeLa) of 31.9 µM, an IC50 (MDA-MB-231) of 100 µM and an IC50 (Jurkat) of 100 µM. For the same compound, the IC50 (MCF7) was 100 µM, the IC50 (A549) was 100 µM and the IC50 (CCRF-CEM) was 100 µM.
`CON1c2ccccc2[C@@]2(CN=C(SC)S2)[C@@H]1Nc1ccc([N+](=O)[O-])cc1` (relative stereo) showed an IC50 (HeLa) of 50 µM, an IC50 (MDA-MB-231) of 100 µM and an IC50 (Jurkat) of 10 µM. It also gave an IC50 (MCF7) of 100 µM, an IC50 (A549) of 100 µM and an IC50 (CCRF-CEM) of 100 µM.
With `CON1c2ccccc2[C@@]2(CN=C(SC)S2)[C@@H]1Nc1ccc(Cl)cc1` (relative stereo) the IC50 (HeLa) was 44.8 µM, the IC50 (MDA-MB-231) was 100 µM and the IC50 (Jurkat) was 30.7 µM. For the same compound, the IC50 (MCF7) was 100 µM, the IC50 (A549) was 85.9 µM and the IC50 (CCRF-CEM) was 37.4 µM.
`CON1c2ccccc2[C@@]2(CN=C(SC)S2)[C@H]1Oc1ccccc1` (relative stereo) gave an IC50 (HeLa) of 100 µM, an IC50 (MDA-MB-231) of 100 µM and an IC50 (Jurkat) of 100 µM. It also gave an IC50 (MCF7) of 100 µM, an IC50 (A549) of 100 µM and an IC50 (CCRF-CEM) of 100 µM.
Compound `CON1c2ccccc2[C@@]2(CN=C(SC)S2)[C@H]1Nc1ccc(C)c(C)c1` (relative stereo) has an IC50 (HeLa) of 23.8 µM, an IC50 (MDA-MB-231) of 100 µM and an IC50 (Jurkat) of 47.1 µM. For the same compound, the IC50 (MCF7) was 58 µM, the IC50 (A549) was 42.6 µM and the IC50 (CCRF-CEM) was 45.5 µM.
In the case of `CON1c2ccccc2[C@@]2(CN=C(SC)S2)[C@@H]1Nc1ccccc1Cl` (relative stereo), the IC50 (HeLa) is reported as 76.8 µM, the IC50 (MDA-MB-231) is reported as 100 µM and the IC50 (Jurkat) is reported as 29.4 µM. It also gave an IC50 (MCF7) of 100 µM, an IC50 (A549) of 100 µM and an IC50 (CCRF-CEM) of 36 µM.
With `COc1cccc2c1C(=O)c1c(O)c3c(c(O)c1C2=O)C[C@@](O)(C(=O)CO)C[C@@H]3O[C@H]1C[C@H](N)[C@H](O)[C@H](C)O1` [DOXORUBICIN] the IC50 (MDA-MB-231) was 0.2 µM, the IC50 (Jurkat) was 0.078 µM and the IC50 (MCF7) was 0.5 µM. It also gave an IC50 (CCRF-CEM) of 0.09 µM.
